Measured values as given in ChEMBL document CHEMBL4477178, “Biflorin, Isolated from the Flower Buds of Syzygium aromaticum L., Suppresses LPS-Induced Inflammatory Mediators via STAT1 Inactivation in Macrophages and Protects Mice from Endotoxin Shock” (J Nat Prod, 2016).
The source made the active and inactive calls. No cut-off for these calls is given here.

What was measured:
RAW264.7 [1] = test: Antiinflammatory activity in mouse RAW264.7 cells assessed as inhibition of LPS-induced COX-2 mRNA expression at 60 uM after 2 to 12 hrs by qRT-PCR method; assay type: functional, cell-based
Summary of the method: (§1)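 RAW 264.7 stimulated with LPS 10 ng/mL with or without 60 μM for 2, 4, 6 and 12 h. Total RNA (1 μg) reverse-transcribed with MuLV RT and random primer; SYBR green real-time qPCR with gene-specific primers, triplicate Ct normalized to β-actin. Mean ± SD, three independent experiments.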

[2] = biological target: T1, Signal transducer and activator of transcription 1 (Mus musculus) (UniProt P42225); test: Inhibition of LPS-induced STAT1 phosphorylation at S727 in mouse RAW264.7 cells at 15 to 60 uM preincubated for 1 hr followed by LPS challenge for 15 mins by Western blot analysis; assay type: cell-based
T1 sequence (whole entry): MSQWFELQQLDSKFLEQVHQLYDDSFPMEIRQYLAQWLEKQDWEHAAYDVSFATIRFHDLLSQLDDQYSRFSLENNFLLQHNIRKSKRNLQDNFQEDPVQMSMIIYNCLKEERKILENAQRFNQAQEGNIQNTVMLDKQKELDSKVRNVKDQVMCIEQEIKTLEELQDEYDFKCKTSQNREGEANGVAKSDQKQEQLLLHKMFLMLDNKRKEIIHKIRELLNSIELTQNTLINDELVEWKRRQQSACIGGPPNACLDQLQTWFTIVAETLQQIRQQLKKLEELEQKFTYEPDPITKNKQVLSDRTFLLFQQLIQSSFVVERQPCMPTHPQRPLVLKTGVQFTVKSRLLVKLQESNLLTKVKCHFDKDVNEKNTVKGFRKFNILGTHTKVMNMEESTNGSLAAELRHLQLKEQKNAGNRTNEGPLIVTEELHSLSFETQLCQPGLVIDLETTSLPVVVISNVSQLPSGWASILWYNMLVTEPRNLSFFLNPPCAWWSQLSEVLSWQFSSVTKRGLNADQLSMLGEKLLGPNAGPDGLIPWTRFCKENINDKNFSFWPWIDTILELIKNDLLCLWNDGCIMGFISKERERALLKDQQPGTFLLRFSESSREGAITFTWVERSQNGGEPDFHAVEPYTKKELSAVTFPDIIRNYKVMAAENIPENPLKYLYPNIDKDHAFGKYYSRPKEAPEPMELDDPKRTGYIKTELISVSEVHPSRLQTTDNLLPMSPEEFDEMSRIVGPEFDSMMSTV
Summary of the method: (§2)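 RAW 264.7 pretreated 1 h at 15, 30 or 60 μM, then LPS 10 ng/mL: 120 min for p-STAT1 Y701, 15 min for p-STAT1 S727, 120 min for p-STAT3 Y705. Western blot with phospho-specific and total STAT1/STAT3 antibodies, β-actin control; three independent experiments.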

Peritoneal macrophage = test: Antiinflammatory activity in C57BL/6 mouse peritoneal macrophages assessed as inhibition of LPS-induced TNF-alpha production at 60 uM preincubated for 1 hr followed by LPS challenge for 48 hrs by ELISA method; assay type: functional; conditions: C57BL/6, Peritoneal macrophage
Rattus norvegicus = test: Antiinflammatory activity in Sprague-Dawley rat assessed as reduction in carrageenan induced paw edema at 10 mg/kg, ip administered 1 hr before carrageenan challenge measured at 3 hrs post challenge relative to control; assay type: functional
Summary of the method: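 SD rats given compound i.p. (5, 10 or 15 mg/kg) 1 h before subplantar injection of 1% carrageenan in saline (0.1 mL) into the right hind paw. Paw volume measured by plethysmometer at 1, 3 and 5 h. Edema compared with the carrageenan-only group; seven rats per group.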

RAW264.7 [3] = test: Cytotoxicity against mouse RAW264.7 cells assessed as cell viability at 60 uM after 24 hrs by MTT assay in presence of LPS; assay type: cell-based; conditions: raw264.7, 24 h
Summary of the method: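 RAW 264.7 seeded at 1 × 10^5 cells/mL, grown overnight, exposed 24 h with or without LPS; MTT (5 mg/mL stock in PBS) added 4 h at 37 °C, formazan dissolved in DMSO, absorbance at 540 nm.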

RAW264.7 [4] = test: Antiinflammatory activity in mouse RAW264.7 cells assessed as downregulation of LPS-induced TNF-alpha expression at 60 uM preincubated for 1 hr followed by LPS challenge for 6 to 12 hrs by luciferase reporter gene assay; assay type: functional, cell-based
Summary of the method: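 RAW 264.7 transiently cotransfected with promoter-luciferase construct (pGL3-iNOS, pGL3-COX-2 or pTNF-α-luc) plus phRL-TK internal control; 6 h after transfection pretreated 1 h with 60 μM, then LPS 10 ng/mL for 6 or 12 h. Cells washed in cold PBS, lysed, luciferase read. Mean ± SD, three independent experiments.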

RAW264.7 [5] = test: Antiinflammatory activity in mouse RAW264.7 cells assessed as inhibition of LPS-induced iNOS mRNA expression at 60 uM after 2 to 12 hrs by qRT-PCR method; assay type: functional, cell-based; summary of the method: as §1
RAW264.7 [6] = test: Antiinflammatory activity in mouse RAW264.7 cells assessed as inhibition of LPS-induced IL-6 mRNA expression at 60 uM after 2 to 12 hrs by qRT-PCR method; assay type: functional, cell-based; summary of the method: as §1
[7] = biological target: T1, Signal transducer and activator of transcription 1 (Mus musculus); test: Inhibition of LPS-induced STAT1 phosphorylation at Y701 in mouse RAW264.7 cells at 15 to 60 uM preincubated for 1 hr followed by LPS challenge for 120 mins by Western blot analysis; assay type: cell-based; summary of the method: as §2
RAW264.7 [8] = test: Antiinflammatory activity in mouse RAW264.7 cell lysate assessed as inhibition of LPS-induced COX-2 expression preincubated for 1 hr followed by LPS challenge for 24 hrs by Western blot analysis; assay type: functional, cell-based
Summary of the method: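 RAW 264.7 (DMEM, 10% FBS, 37 °C, 5% CO2) pretreated 1 h at 15, 30 or 60 μM, then LPS 10 ng/mL for 24 h. Lysates run on 10–12% SDS-PAGE, blotted to PVDF, probed with iNOS or COX-2 antibody (1:1000, overnight 4 °C), HRP secondary, ECL; densitometry vs β-actin. Mean ± SD of three independent experiments.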

[9] = biological target: MAP kinase p38 (Mus musculus) (UniProt P47811+O08911+Q9WUI1+Q9Z1B7); test: Inhibition of LPS-induced p38 MAPK phosphorylation in mouse RAW264.7 cells preincubated for 1 hr followed by LPS challenge for 30 mins by Western blot analysis; assay type: cell-based
Summary of the method: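 RAW 264.7 pretreated 1 h at 15, 30 or 60 μM, then LPS 10 ng/mL for 30 min. Lysates Western-blotted for p-p38, p38, p-JNK, JNK, p-ERK, ERK with β-actin control; ECL, densitometry. Three independent experiments.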

**Q.** Which results are given for `Cc1cc(=O)c2c(O)c([C@@H]3O[C@H](CO)[C@@H](O)[C@H](O)[C@H]3O)c(O)cc2o1` [BIFLORIN]?
**A.** inhibition (RAW264.7 [1]): Active; inhibition [2]: Active; inhibition at 60 µM (Peritoneal macrophage): 77.5%; inhibition in vivo at 10 mg/kg (Rattus norvegicus): 48%; Activity (RAW264.7 [3]): Non-Toxic; Activity (RAW264.7 [4]): Active; inhibition (RAW264.7 [5]): Active; inhibition (RAW264.7 [6]): Active; inhibition [7]: Active; inhibition (RAW264.7 [8]): Dose-dependent effect; inhibition [9]: Dose-dependent effect
